# Source: PubChem
# Shown are actives, neighbours in structure and some others; about 9.6% of the full set was active somewhere.
# bCat nuc transl = modulators of beta-catenin nuclear translocation; HeLa beta-catenin nuclear translocation, immunofluorescence imaging; 190,000 compounds, 0.3% hits; nuclear translocation activity, % at 5 µM; AID 1665;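 active = nuclear translocation activity above 50% at 5 µM, with a well cell count of 50 or more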;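 note: per-cell ratio of nuclear to cytoplasmic median beta-catenin stain intensity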
#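 Test system: human HeLa cells, endogenous beta-catenin. Times: 24 h compound exposure, 37°C. Measured by: beta-catenin immunofluorescence imaging with DAPI.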
# APP transl inh = APP translation inhibition | 190,000 compounds, 0.82% hits | SH-SY5Y APP 5'UTR-luciferase reporter, luminescence | inhibition, % at 2 µM;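 active = inhibition above a set limit, derived from the sample mean plus 3 SD, cut at about 45% in these data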
# BaF3 tox = parental Ba/F3 viability inhibition as JAK2V617F counter-screen. CellTiter-Glo ATP luminescence. 220,000 compounds, 1.1% hits. inhibition, % at 5.6 µM. AID 1486;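 active = inhibition above a per-campaign cutoff, the mean inhibition of all tested compounds plus 3 SD, cut at about 27% in these data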
# Ba/F3 V617F tox = lowers viability of Ba/F3 cells expressing EpoR and JAK2V617F; ATP luminescence; inhibition, % at 5.6 µM; 220,000 compounds, 1.1% hits;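 active = inhibition above the campaign mean plus 3 SD over all tested compounds, cut at about 24% in these data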;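 note: cytokine-independent growth of Ba/F3 cells driven by EpoR plus mutant JAK2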
# L major viab = reduces viability of Leishmania major promastigotes. resazurin fluorescence viability. inhibition, % at 10 µM. 200,000 compounds, 9% hits. AID 1063; in the data active = inhibition above about 50%;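 note: promastigotes grown with compound for 44 hours at 28 °C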
# MT stabilizer = microtubule stabilizers in HeLa cells; HeLa tubulin immunostaining HCS, 24 h; share of cells brighter than vehicle mean+2SD; % tubulin-high responders, % at 10 µM; 200,000 compounds, 0.83% hits; AID 2205;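 active = plate Z-score above 3 for both tubulin-high and condensed-nucleus cell shares, with cell loss under 80%, at 10 µM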;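 note: anti alpha tubulin signal scored within the nucleus-defined area of each cell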
# A number is an active result; – = inactive; · = not tested or not shown.
SMILES,bCat nuc transl,APP transl inh,BaF3 tox,Ba/F3 V617F tox,L major viab,MT stabilizer
CCOC(=O)C1=C(C)NC(=O)NC1c1ccc2c(c1)OCCO2 (stereo not drawn),–,–,–,–,–,–
C=C(C)CC(NCCc1ccccc1)c1ccco1 (stereo not drawn),–,–,–,–,–,–
CCC1CCCCN1Cc1ccc(CNS(=O)(=O)c2ccc3c(c2)oc(=O)n3C)o1 (stereo not drawn),–,–,–,–,98,–
Cc1ccc(S(=O)(=O)Nc2cc(C(=O)NCCN(C)C)ccc2N2CCCCC2)cc1,–,–,–,–,87,–
CCOC(=O)C1=C(C)N(C)C(=S)NC1c1cc(OC)ccc1OC (stereo not drawn),·,–,–,–,–,–
c1ccc(COc2ccc(OCCCN3CCCCC3)cc2)cc1,·,–,–,–,100.2,–
CSc1ccc(CN2CCN(Cc3ccc([N+](=O)[O-])cc3)CC2)cc1,–,–,–,–,91,–
O=S(=O)(Nc1cccc2ncccc12)c1cccs1,–,–,–,–,100,–
Cc1ccc(CN2CCN(Cc3cccc4c3OCO4)CC2CCO)cc1 (stereo not drawn),–,–,–,–,58,–
Cc1cc(C)c2c(N)c(C(=O)NCC3CCCCC3)sc2n1,–,–,–,–,77,–
Cc1ccc(N(C(=O)c2snc(C(N)=O)c2N)C(C(=O)NCCC(C)C)c2ccco2)cc1 (stereo not drawn),–,–,–,–,65,–
Cc1ccc(NC(=O)C2(c3cccs3)CCOCC2)cc1C,–,–,–,–,–,–
CCn1c2ccccc2c2cc(NC(=O)CSc3nnc(-c4cccc(Cl)c4)o3)ccc21,–,–,–,–,89,–
CC(=O)N1CCN(c2ccccc2NC(=O)COc2cc(C)ccc2C(C)C)CC1,–,–,–,–,–,–
OCCNCc1ccc(OCc2ccc(Cl)cc2Cl)cc1,–,–,–,–,100,–
O=C(CN1CCCC1)N1c2ccccc2Sc2ccc(C(F)(F)F)cc21,–,–,–,–,–,–
CCOc1ccc(N(C(=O)c2ccccc2Cl)C2=NC(C)(C)CS2)cc1,–,–,–,–,61.5,–
N#C/C(=C\c1cc2ccccc2nc1N1CCOCC1)C(=O)Nc1ccc(N2CCOCC2)cc1,–,–,–,–,–,–
Cc1cc(NC(=O)COC(=O)c2ccc(S(=O)(=O)N3CCCC3)cc2)no1,–,–,–,–,–,–
C(=C\c1nc2ccccc2[nH]1)/c1ccccc1,·,–,–,–,–,40.5
CCOc1ccccc1NC(=O)C1CCN(S(=O)(=O)c2c(C)noc2C)CC1,–,–,–,–,98,–
O=C(N/N=C/c1ccc(O)cc1)Nc1cccc2nsnc12,–,–,–,–,54,11
COc1ccc(S(=O)(=O)N2CCN(c3cccc(C)c3C)CC2)cc1,·,–,–,–,–,–
C/C(=N/O)c1no[n+]([O-])c1/C(C)=N\O,–,·,–,–,·,·
O=C1NCN(c2ccccc2)C12CCN(CCCC(c1ccc(F)cc1)c1ccc(F)cc1)CC2,–,–,–,–,101,–
SMILES,bCat nuc transl,APP transl inh,BaF3 tox,Ba/F3 V617F tox,L major viab,MT stabilizer
COC(=O)c1cc(C(=O)Nc2ccc(S(N)(=O)=O)cc2)cc([N+](=O)[O-])c1,–,–,–,–,60.5,–
Fc1ccc2c(c1)C(c1ccc(N3CCOCC3)cc1)=NNC(c1cccs1)=N2,–,–,–,–,–,–
CCCOc1cccc(NC(=O)OC2CCN(C)CC2)c1,–,–,–,–,–,–
C/C=C/COC(=O)c1[nH]c2c(c1C)C(=O)CC(c1ccco1)C2 (stereo not drawn),154,95,78,78,–,–
CCn1c(COc2ccc(Cl)cc2)nnc1SCc1ccc(C#N)cc1,–,–,–,–,51,–
Nc1ccc(-c2nc3ccc([N+](=O)[O-])cc3[nH]2)cc1,–,–,–,–,82.6,–
CCOc1ccc(N2C(=O)Nc3ccccc3C2(O)C(=O)N2CCN(c3ccccn3)CC2)cc1 (stereo not drawn),–,–,–,–,–,–
CCOC(=O)C1CCCN(CCC(=O)Nc2cc(C)ccc2C)C1 (stereo not drawn),–,–,–,–,–,–
CC/C(=N\NC(=O)CCC(=O)NCc1ccccc1)c1ccc(O)cc1,–,–,–,–,–,11.6
COc1cc(CO)ccc1OCC(=O)Nc1ccc(Br)cc1,–,–,–,–,–,–
CCOC(=O)c1sc(=S)n(CC)c1NC(=O)c1ccccc1C,–,·,–,–,·,·
Cc1c(C)[n+](=O)c(-c2ccc(Br)cc2)c(C)n1[O-],–,·,–,–,·,·
CC(C)n1c(=O)[nH][nH]c1=S,–,·,–,–,·,·
Cc1ccc(S(=O)(=O)Nc2nc3ccccc3nc2NCC2CCCO2)cc1C (stereo not drawn),–,·,–,–,·,·
CCCCOc1ccc(C)cc1CN(CCO)CCO,·,–,–,–,–,–
Cc1ccc(C2(c3noc(CN4CCC(c5ccncc5)CC4)n3)CCCC2)cc1,–,–,–,–,51,–
Cc1nc(C)c(C(=O)NCc2ccc(Cl)cc2)o1,–,–,–,–,–,–
COc1ccc(/C=C/c2ccncc2)cc1,–,–,–,–,–,–
CCCOC(=O)c1cccc(Nc2nc(-c3cccnc3)nc3ccccc23)c1,–,–,–,–,56,–
COc1ccc(CC2(C)OC(c3ccc(C)cc3)=NN2C(C)=O)cc1 (stereo not drawn),–,–,–,–,–,–
COC(=O)c1c(NC(=O)CN2CCC(C)CC2)c2c(C)cccc2n1C,–,–,–,–,–,–
O=C(CSCc1cccc(Cl)c1)Nc1ccccc1-c1ccccc1,–,–,–,–,87,–
Cc1ccc(-n2cnc3c(sc4nc(N5CCOCC5)c5c(c43)CCCC5)c2=O)cc1,–,·,–,–,·,·
O=C(NC(CO)C(O)c1ccc([N+](=O)[O-])cc1)C(Cl)Cl (stereo not drawn),–,–,–,–,–,–
CCc1nc(C)cn1S(=O)(=O)c1ccc(Cl)c(Cl)c1Cl,–,–,–,–,97,–
SMILES,bCat nuc transl,APP transl inh,BaF3 tox,Ba/F3 V617F tox,L major viab,MT stabilizer
Cc1ccccc1C1C(C#N)=C2N=C(N)c3ccccc3N2C2=C1C(=O)CCC2 (stereo not drawn),–,·,–,–,·,·
COc1cccc(/C=N/NC(=O)c2cc3c(OC)cccc3[nH]2)c1O,–,45,–,–,95,–
COC(=O)C1=C(C)Nc2nc(-c3ccccc3)nn2C1c1ccc(C)o1 (stereo not drawn),–,–,–,–,–,–
CC(C)NC(=S)Nc1c(N)[nH]c(=O)[nH]c1=O,–,·,–,–,·,·
CCOc1ccccc1OCCCC(=O)Nc1sccc1C(N)=O,–,–,–,–,–,–
CCCCC(CC)CNC(=O)C(=O)c1ccccc1NC(C)=O (stereo not drawn),–,–,–,–,–,–
